Measurements from different studies.
Lines come from different studies, so protocols differ.

Structure (SMILES) | test | test system | setting | measurement | value
CNC(=O)n1ccc2cc(Oc3ccnc(NC(=O)c4ccc(C5CCN(CCO)CC5)cc4)c3)c(OCCOC)cc21 | – | human, plasma | oral, 35 mg, single dose, healthy volunteers | half-life | 1260 min
NC(=S)NN=Cc1ncccc1N | – | human, plasma | oral, 100 mg | half-life | 90 min
O=[N+]([O-])c1ccc(-c2ccc(O)cc2)c2cccnc12 | – | male CD-1 mouse, plasma | oral, 5 mg/kg | Vd/F | 157 L/kg
Cc1c(C(=O)O)ccc2c3n(nc12)[C@@H]1[C@H](C3)N(CC2CC2)[C@@]2(C(=O)Nc3cc(Cl)ccc32)[C@H]1c1cccc(Cl)c1F | – | female mouse, plasma | intravenous | Vd | 0.44 L/kg
Cc1ccc(C(=O)Nc2ccc(CN3CCN(C)CC3)c(C(F)(F)F)c2)cc1C#Cc1cnc2[nH]ncc2c1 | – | human, plasma | oral, 20 mg, healthy volunteers | half-life | 1990 min
N#C[C@@]12C[C@@H]1[C@@H](n1cnc3c(N[C@@H](C4CCC4)C4CC4)nc(I)nc31)[C@H](O)[C@@H]2O | chemical stability | simulated intestinal fluid | 2 h | compound remaining | 97.8%
COc1ccc([C@@H](O)c2cc(-c3ncnc4cc(N5CCOCC5)ccc34)c(F)cc2Cl)nn1 | – | human, plasma | oral, 400 mg, single dose, patients | half-life | 211 min
NS(=O)(=O)OC[C@@H]1C[C@@H](n2ccc3c(N[C@H]4CCc5ccccc54)ncnc32)C[C@@H]1O | – | human, plasma | intravenous, 35 mg/m², patients | half-life | 306 min
Cn1cc(Nc2nc(N)nc(-c3cccc(-n4ccc5cc(C6CC6)cc(F)c5c4=O)c3CO)n2)cn1 | – | human, plasma | oral, 300 mg, single dose, fasted, healthy volunteers | half-life | 582 min
CC(C)n1c(Nc2cccnc2)nc2cnc(Nc3ccc(N4CCN(C)CC4)cc3)nc21 | – | male human, plasma | oral, 100 mg, single dose | half-life | 2120 min
